Bioassay records (PubChem)
Only some compounds are listed: those with a hit (about 1.5% of all), similar ones and a draw of the others.
SIRT5 block: inhibitors of human sirtuin-5 desuccinylase | Purified SirT5, succinyl-peptide AMC, trypsin-coupled fluorescence | inhibition, % at 15 µM | 330,000 compounds, 1.1% hits; in the data active means inhibition above about 15%
Target sequence (Q9NXA8 whole entry, looked up): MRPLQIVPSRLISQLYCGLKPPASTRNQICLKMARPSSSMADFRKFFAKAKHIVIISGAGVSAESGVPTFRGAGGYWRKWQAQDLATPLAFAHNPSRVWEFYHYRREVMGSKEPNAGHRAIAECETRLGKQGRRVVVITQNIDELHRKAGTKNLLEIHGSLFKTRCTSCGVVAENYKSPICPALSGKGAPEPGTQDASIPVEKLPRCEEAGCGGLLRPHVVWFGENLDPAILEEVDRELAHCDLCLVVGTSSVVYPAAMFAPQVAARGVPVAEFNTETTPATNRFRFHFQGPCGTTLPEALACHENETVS
S100A4 MyoIIA: S100A4-myosin IIA interaction inhibition; P26447; S100A4/TAMRA-MyoIIA peptide fluorescence polarization; inhibition, % at 10.7 µM; 360,000 compounds, 0.14% hits;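 active means mean inhibition of at least 70% across replicates, with every replicate also reaching that level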
Target sequence (P26447 whole entry, looked up): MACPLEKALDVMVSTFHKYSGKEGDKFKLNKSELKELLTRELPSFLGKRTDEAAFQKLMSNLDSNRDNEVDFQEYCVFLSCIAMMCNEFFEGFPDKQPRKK
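Test system: S100A4 monomer protein; Medium: HEPES pH 7.2 with CaCl2, KCl, NaCl, DTT, Triton; Probe or stimulus: TAMRA-labelled myosin IIA heavy-chain peptide probe, 5 nM; Doses: one dose per compound; Times: polarization read 5 min after assay mix addition, stable 5–60 min; Benchmarks: neutral control DMSO, positive control TFP.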
PKA-R1A activ: activators of PKA-R1A complex. P00514+P68181. PKA-R1A dissociation, Cy5-IP20 fluorescence polarization; scaled: DMSO 0%, 113 µM cGMP 100%. activation, % at 11.4 µM. 340,000 compounds, 0.083% hits. AID 504707;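 active means percent activation above the mean of all tested compounds plus 3 SD, cut at about 19% in these data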;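 further: higher means more PKAc released from R1A so a rise in polarization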
CRFR2-BP antag: blocks CRF-induced signaling of the CRF-BP/CRF-R2 complex; HEK293 CRF-R2/CRF-BP, CRF-induced calcium fluorescence; 350,000 compounds, 0.59% hits; inhibition, % at 11.8 µM;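 active means inhibition of the ligand-induced calcium signal above about 50% at the single tested concentration, limit read from the data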
PKA-R2B act: activators of human PKA-R2B complex. P22694+P31323. activation, % at 11.4 µM. PKA-R2B holoenzyme dissociation, Cy5-IP20 fluorescence polarization; R2B truncated from residue 108, S112A mutant; 0% DMSO only, 100% 113 µM cGMP. 340,000 compounds, 0.079% hits;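 active means activation above a cutoff set at the mean over all compounds plus 3 SD, cut at about 18% in these data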;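 further: higher means more holoenzyme dissociation and a rise in polarization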
Starred values were filed as active, the others as inactive.

Results for C/C=C/c1ccc2c(c1)O[C@@H](CN(C)C(=O)NC1CCCC1)[C@H](C)CN([C@@H](C)CO)S2(=O)=O ?
SIRT5 block: -2.9; S100A4 MyoIIA: 3.9

Results for COc1cccc(-c2ccc3c(c2)[C@@H]2[C@@H](CCN2C(=O)c2ccccc2F)[C@H](CO)N3C)c1 ?
SIRT5 block: 20.1*; S100A4 MyoIIA: 0.8

What do the screens show for `CO[C@@H](CN(C)Cc1ccc2c(c1)OCO2)[C@@H](C)CN(C(=O)Nc1ccc(F)cc1)[C@H](C)CO`?
SIRT5 block: 20.9*; S100A4 MyoIIA: -3.0

Results for CCOc1ccc(CCNC(=O)c2cccc(S(=O)(=O)N3CCN(C(C)=O)CC3)c2)cc1OCC ?
SIRT5 block: 20.8*; S100A4 MyoIIA: 20.9; PKA-R1A activ: 5.8; CRFR2-BP antag: -5.3; PKA-R2B act: 2.8

Results for COc1ccc(S(=O)(=O)Nc2ccc3c(c2)C(=O)N([C@H](C)CO)C[C@@H](C)[C@H](CN(C)S(=O)(=O)c2ccccc2)OCCCC[C@@H](C)O3)cc1 ?
SIRT5 block: 19.3*; S100A4 MyoIIA: -4.0

What do the screens show for `CCOC(=O)c1cnc2ccc(OCC)cc2c1NCCN1CCOCC1`?
SIRT5 block: -1.6; S100A4 MyoIIA: 5.5; PKA-R1A activ: -3.3; CRFR2-BP antag: -20.2; PKA-R2B act: -5.4

What do the screens show for `COc1cc(/C=C/C(=O)OCC(=O)N2CC(=O)Nc3ccccc32)ccc1O`?
SIRT5 block: 15.3*; S100A4 MyoIIA: -0.1; PKA-R1A activ: -13.3; CRFR2-BP antag: -1.6; PKA-R2B act: -11.3

Results for C[C@@H]1CN([C@@H](C)CO)C(=O)CCCn2nncc2CO[C@@H]1CN(C)C(=O)Nc1cccc2ccccc12 ?
SIRT5 block: -3.1; S100A4 MyoIIA: -1.8; PKA-R1A activ: 2.3; CRFR2-BP antag: -14.0; PKA-R2B act: -3.2

How did COC(=O)c1ccncc1N do in these assays?
SIRT5 block: -0.2; S100A4 MyoIIA: 0.7; PKA-R1A activ: 2.4; CRFR2-BP antag: -7.9; PKA-R2B act: 11.7

Results for CCCCC[C@H](C)N1C[C@H](COCc2ccccc2)Oc2cc(N3CCC[C@@H]3CO)ccc2S1(=O)=O ?
SIRT5 block: -0.2; S100A4 MyoIIA: -4.4

What do the screens show for `O=C(NCCc1ccccc1)c1cccc2c1C(=O)N(C1CCCCC1)C2`?
SIRT5 block: 1.9; S100A4 MyoIIA: 4.4; PKA-R1A activ: -3.4; CRFR2-BP antag: 15.3; PKA-R2B act: -14.7

Results for O=C(CCC1CCCC1)c1c(O)c2ccccc2oc1=O ?
SIRT5 block: 1.6; S100A4 MyoIIA: -3.4; PKA-R1A activ: -2.0; CRFR2-BP antag: 65.9*; PKA-R2B act: 6.1

Results for Cc1c2cnn(CC(=O)NCCCN3CCCCC3C)c(=O)c2c(C)n1Cc1ccccc1 (stereo not drawn) ?
SIRT5 block: -2.9; S100A4 MyoIIA: -6.0; PKA-R1A activ: 5.9; CRFR2-BP antag: 24.9; PKA-R2B act: -3.8

Results for CCCC(C)C(=O)Nc1nc(C)c(-c2csc(Nc3ccc(Cl)cc3)n2)s1 (stereo not drawn) ?
SIRT5 block: 31.0*; S100A4 MyoIIA: -0.5; PKA-R1A activ: -10.9; CRFR2-BP antag: -16.6; PKA-R2B act: -6.5

Results for Cc1cccc(-c2ccc([C@H]3[C@H]4CN(S(=O)(=O)c5cccc(F)c5)CC(=O)N4[C@H]3CO)cc2)c1 ?
SIRT5 block: 19.1*; S100A4 MyoIIA: 2.9

What do the screens show for `CCOC(=O)c1cnc2ccc(OCC)cc2c1NCCCN1CCOCC1`?
SIRT5 block: 26.7*; S100A4 MyoIIA: -2.2; PKA-R1A activ: 6.2; CRFR2-BP antag: -2.4; PKA-R2B act: -8.7

How did O=C(c1cnccn1)N1CC(=O)N2[C@H](C1)[C@@H](c1ccc(C#CC3CC3)cc1)[C@@H]2CO do in these assays?
SIRT5 block: 8.4; S100A4 MyoIIA: -22.1

Results for Cc1noc(C)c1NC(=O)N(C)C[C@H]1Oc2ccc(NS(=O)(=O)c3ccc(Cl)cc3)cc2C(=O)N([C@@H](C)CO)C[C@H]1C ?
SIRT5 block: 1.8; S100A4 MyoIIA: 1.9

What do the screens show for `COCC(C)n1c(C)cc(C(=O)COC(=O)CCc2nc3ccccc3c(=O)[nH]2)c1C` (stereo not drawn)?
SIRT5 block: 20.3*; S100A4 MyoIIA: -4.4; PKA-R1A activ: -12.5; CRFR2-BP antag: -43.7; PKA-R2B act: -1.6

What do the screens show for `C[C@@H]1CCCCO[C@@H](CN(C)Cc2ccc(Cl)c(Cl)c2)[C@@H](C)CN([C@H](C)CO)C(=O)c2cc(NC(=O)CCCCCC(=O)Nc3ccccc3N)ccc2O1`?
SIRT5 block: 23.6*; S100A4 MyoIIA: -11.4

How did COCC(=O)Nc1ccc2c(c1)OC[C@H](C)N(Cc1ccccc1F)C[C@H](C)[C@H](OC)CN(C)C2=O do in these assays?
SIRT5 block: 0.5; S100A4 MyoIIA: 1.9

What do the screens show for `COc1ccc2c3c(n(C)c2c1)[C@@H](CO)N(C(=O)Nc1ccc(F)cc1)CC31CCN(C)CC1`?
S100A4 MyoIIA: 82.2*

What do the screens show for `O=S(=O)(c1ccccc1)N1CCCCN2[C@H](C1)[C@H](c1ccc(C#CC3CCCC3)cc1)[C@@H]2CO`?
SIRT5 block: 18.8*; S100A4 MyoIIA: -1.9

How did C/C(C/C(C)=C1/SC(=S)NC1=O)=C1\SC(=S)NC1=O do in these assays?
SIRT5 block: 49.4*; S100A4 MyoIIA: -2.4; PKA-R1A activ: -1.5; CRFR2-BP antag: 13.2; PKA-R2B act: -19.3

Results for CCC1=Nc2cc(C(=O)NCCN3CCOCC3)ccc2Sc2ccccc21 ?
SIRT5 block: 4.1; S100A4 MyoIIA: -17.7; PKA-R1A activ: 0.3; CRFR2-BP antag: 3.9; PKA-R2B act: -3.7

What do the screens show for `CC1CC(N(C(=O)c2ccc(Cl)cc2)c2ccccc2)c2ccccc2N1C(=O)c1ccco1` (stereo not drawn)?
PKA-R1A activ: 0.7; CRFR2-BP antag: 26.4; PKA-R2B act: 1.5

Results for COC(=O)CC(NC(=O)c1ccc(C)cc1)c1ccc2c(c1)OCO2 (stereo not drawn) ?
PKA-R1A activ: -2.4; CRFR2-BP antag: 107.2*; PKA-R2B act: 3.6

What do the screens show for `C[C@@H]1CN([C@@H](C)CO)C(=O)c2cc(C#CCN(C)C)cnc2O[C@H]1CN(C)C(=O)CN1CCOCC1`?
SIRT5 block: 3.9; S100A4 MyoIIA: 7.6

What do the screens show for `C[C@H](CO)N1C[C@H](C)[C@@H](CN(C)Cc2ccc(C(=O)O)cc2)Oc2ccc(NC(=O)NC3CCCCC3)cc2C1=O`?
SIRT5 block: 2.9; S100A4 MyoIIA: 5.2

What do the screens show for `CCCC1CC(C#N)N(N(C)C)C1=C(C#N)C#N` (stereo not drawn)?
SIRT5 block: -1.5; S100A4 MyoIIA: 0.8; PKA-R1A activ: 7.5; CRFR2-BP antag: 51.9*; PKA-R2B act: -0.9
